Blank lines part the entries; values can stand above or below the molecule they belong to.
Legend:
Homo sapiens [1] = experiment: Apparent oral clearance in HIV-1 infected patient at 100 mg, po qd coadministered with 300 mg, po qd of atazanavir and NRTI; details: in vivo
[2] = AUC in HIV-1 infected patient at 100 mg, po bid coadministered with 400 mg, po bid of Lopinavir and 300 mg, po qd of atazanavir; format: ADME, organism-based; details: human, plasma
Method in brief: (§1)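 Retrospective steady-state TDM data from HIV-1-infected adults (n = 17 per group, matched for sex, age, ethnicity and body weight), taken after at least 2 weeks on therapy. Plasma sampled before dosing and at 1, 2, 4, 6, 9, 12 and 24 h, with food of approximately 2,500 kJ (21% fat). Drug levels measured by validated LC-MS/MS; parameters from noncompartmental analysis; geometric means (90% CI).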

[3] = AUC in HIV-1 infected patient at 100 mg, po bid coadministered with 400 mg, po bid of Lopinavir and NRTI; format: ADME, organism-based; details: human, plasma
Method in brief: (§2)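 HIV-1-infected adults on LPV-RTV gel capsules plus NRTI (n = 17, matched pairs) at steady state after at least 2 weeks of therapy, under a standardized routine TDM protocol with food of approximately 2,500 kJ (21% fat). Plasma sampled predose and at 1, 2, 4, 6, 9 and 12 h. Concentrations by validated LC-MS/MS; noncompartmental parameters given as geometric means (90% CI).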

[4] = Half life in HIV-1 infected patient at 100 mg, po bid coadministered with 300 mg, po qd of atazanavir and NRTI; details: human, in vivo
[5] = Cmax in HIV-1 infected patient at 100 mg, po bid coadministered with 400 mg, po bid of Lopinavir and NRTI; format: ADME, organism-based; design: dose 100 mg, route oral; details: human, in vivo
Method in brief: as §2

Homo sapiens [6] = experiment: Apparent oral clearance in HIV-1 infected patient at 100 mg, po bid coadministered with 400 mg, po bid of Lopinavir and NRTI; format: ADME, organism-based; details: in vivo
Method in brief: as §2

[7] = Cmax in HIV-1 infected patient at 100 mg, po bid coadministered with 400 mg, po bid of Lopinavir and 300 mg, po qd of atazanavir; format: ADME, organism-based; design: dose 100 mg, route oral; details: human, in vivo
Method in brief: as §1

[8] = Half life in HIV-1 infected patient at 100 mg, po bid coadministered with 400 mg, po bid of Lopinavir and NRTI; details: human, in vivo
[9] = Cmax in HIV-1 infected patient at 100 mg, po qd coadministered with 300 mg, po qd of atazanavir and NRTI; details: human, in vivo
[10] = AUC in HIV-1 infected patient at 100 mg, po qd coadministered with 300 mg, po qd of atazanavir and NRTI; details: human, plasma
[11] = Half life in HIV-1 infected patient at 300 mg, po qd coadministered with 400 mg, po bid and 100 mg, po bid of Lopinavir and ritonavir respectively; format: ADME, organism-based; details: human, in vivo
Method in brief: as §1

[12] = Half life in HIV-1 infected patient at 300 mg, po qd coadministered with 100 mg of ritonavir, po qd and NRTI; format: ADME, organism-based; details: human, in vivo
Method in brief: as §1

[13] = Cmax in HIV-1 infected patient at 300 mg, po qd coadministered with 400 mg, po bid and 100 mg, po bid of Lopinavir and ritonavir respectively; format: ADME, organism-based; design: dose 300 mg, route oral; details: human, in vivo
Method in brief: as §1

[14] = AUC in HIV-1 infected patient at 300 mg, po qd coadministered with 400 mg, po bid and 100 mg, po bid of Lopinavir and ritonavir respectively; format: ADME, organism-based; details: human, plasma
Method in brief: as §1

[15] = Oral clearance in HIV-1 infected patient at 300 mg, po qd coadministered with 100 mg of ritonavir, po qd and NRTI; format: ADME, organism-based; details: human, in vivo
Method in brief: as §1

[16] = Cmax in HIV-1 infected patient at 300 mg, po qd coadministered with 100 mg of ritonavir, po qd and NRTI; format: ADME, organism-based; design: dose 300 mg, route oral; details: human, in vivo
Method in brief: as §1

[17] = Apparent oral clearance in HIV-1 infected patient at 300 mg, po qd coadministered with 400 mg, po bid and 100 mg, po bid of Lopinavir and ritonavir respectively; format: ADME, organism-based; details: human, in vivo
Method in brief: as §1

[18] = AUC in HIV-1 infected patient at 300 mg, po qd coadministered with 100 mg of ritonavir, po qd and NRTI; format: ADME, organism-based; details: human, plasma
Method in brief: as §1

[19] = Apparent oral clearance in HIV-1 infected patient at 400 mg, po bid coadministered with 100 mg, po bid of ritonavir and 300 mg, po qd of atazanavir; format: ADME, organism-based; details: human, in vivo
Method in brief: as §1

[20] = Half life in HIV-1 infected patient at 400 mg, po bid coadministered with 100 mg, po bid of ritonavir and 300 mg, po qd of atazanavir; format: ADME, organism-based; details: human, in vivo
Method in brief: as §1

[21] = Half life in HIV-1 infected patient at 400 mg, po bid coadministered with 100 mg, po bid of ritonavir and NRTI; format: ADME, organism-based; details: human, in vivo
Method in brief: as §2

[22] = AUC in HIV-1 infected patient at 400 mg, po bid coadministered with 100 mg, po bid of ritonavir and 300 mg, po qd of atazanavir; format: ADME, organism-based; details: human, plasma
Method in brief: as §1

[23] = Cmax in HIV-1 infected patient at 400 mg, po bid coadministered with 100 mg, po bid of ritonavir and 300 mg, po qd of atazanavir; format: ADME, organism-based; design: dose 400 mg, route oral; details: human, in vivo
Method in brief: as §1

[24] = Cmax in HIV-1 infected patient at 400 mg, po bid coadministered with 100 mg, po bid of ritonavir and NRTI; format: ADME, organism-based; design: dose 400 mg, route oral; details: human, in vivo
Method in brief: as §2

[25] = Apparent oral clearance in HIV-1 infected patient at 400 mg, po bid coadministered with 100 mg, po bid of ritonavir with NRTI; format: ADME, organism-based; details: human, in vivo
Method in brief: as §2

[26] = AUC in HIV-1 infected patient at 400 mg, po bid coadministered with 100 mg, po bid of ritonavir and NRTI; format: ADME, organism-based; details: human, plasma
Method in brief: as §2

- CL/F (Homo sapiens [1]): 199 mL/min
- AUC [2]: 3290 ng·h/mL
- AUC [3]: 3580 ng·h/mL
- half-life [4]: 4.58 h
- Cmax [5]: 525 ng/mL
- CL/F (Homo sapiens [6]): 440 mL/min
- Cmax [7]: 468 ng/mL
- half-life [8]: 4.03 h
- Cmax [9]: 869 ng/mL
- AUC [10]: 7770 ng·h/mL
Compound: CC(C)c1nc(CN(C)C(=O)N[C@H](C(=O)N[C@@H](Cc2ccccc2)C[C@H](O)[C@H](Cc2ccccc2)NC(=O)OCc2cncs2)C(C)C)cs1 [RITONAVIR]

- half-life [11]: 7.79 h
- half-life [12]: 7.21 h
- Cmax [13]: 2260 ng/mL
- AUC [14]: 26400 ng·h/mL
- CL/F [15]: 154 mL/min
- Cmax [16]: 2740 ng/mL
- CL/F [17]: 185 mL/min
- AUC [18]: 30300 ng·h/mL
Compound: COC(=O)N[C@H](C(=O)N[C@@H](Cc1ccccc1)[C@@H](O)CN(Cc1ccc(-c2ccccn2)cc1)NC(=O)[C@@H](NC(=O)OC)C(C)(C)C)C(C)(C)C [ATAZANAVIR]

- CL/F [19]: 133 mL/min
- half-life [20]: 6.56 h
- half-life [21]: 8.21 h
- AUC [22]: 48500 ng·h/mL
- Cmax [23]: 5250 ng/mL
- Cmax [24]: 6850 ng/mL
- CL/F [25]: 99 mL/min
- AUC [26]: 59700 ng·h/mL
Compound: Cc1cccc(C)c1OCC(=O)N[C@@H](Cc1ccccc1)[C@@H](O)C[C@H](Cc1ccccc1)NC(=O)[C@H](C(C)C)N1CCCNC1=O [LOPINAVIR]

Source: ChEMBL document CHEMBL1671853, “Decrease of atazanavir and lopinavir plasma concentrations in a boosted double human immunodeficiency virus protease inhibitor salvage regimen” (Antimicrob Agents Chemother, 2008)
